From PubChem BioAssay
Most compounds without a hit are left out; they make up all but 3.9% or so of the library.
FID counter: fluorescent intercalator displacement, NS3 helicase counter-screen. DNA fluorescent intercalator displacement, fluorescence. inhibition, % at 7.9 µM. hit rate 0.17% among 290,000; in the data active = inhibition above about 37%;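 note: higher means more ethidium bromide displaced from hairpin DNA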
HCV NS3 hel inh: HCV NS3 helicase inhibition; NS3 helicase DNA unwinding, Cy5 molecular beacon fluorescence; inhibition, % at 10.9 µM; hit rate 0.56% among 290,000; AID 1800;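 active = inhibition above the mean of all tested compounds plus 3 SD, set per campaign, cut at about 35% in these data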
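Test system: hepatitis C virus NS3 helicase domain fragment enzyme. Also added: annealed dual-labelled DNA beacon duplex, ATP-started. Timing: 60 min unwinding reaction at 25 °C after ATP addition. Technique: Cy5 fluorescence. Measure: % inhibition of unwinding.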
HSF1 activator: increases HSF-1 driven luciferase reporter signal. hit rate 1.7% among 300,000. AID 504408. NIH3T3-HGL HSF-1 luciferase reporter, MG132, 8 h; 100% = twice DMSO control signal. activation, % at 9 µM;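 active = mean replicate activation of at least 50% with a set share of replicates each reaching 50%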
HSP90 inh: HSP90 refolding inhibition in rabbit reticulocyte lysate; hit rate 0.91% among 290,000; inhibition, % at 5.6 µM; luciferase refolding luminescence, 3 h;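 active = inhibition above the screen-wide mean plus 3 SD, computed separately per campaign, cut at about 16% in these data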;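 note: inhibitors lower the luminescence because luciferase stays unfolded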
HCV core dimer: blocks dimerization of HCV core protein | hit rate 0.33% among 300,000 | inhibition, % at 5 µM | TR-FRET GST/Flag-core106 dimerization, 1536-well;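 active = inhibition above the mean of all tested compounds plus 3 SD, set per screening campaign, cut at about 45% in these data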
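System: GST/Flag-tagged HCV core106 proteins. Incubation: compound-protein-antibody incubation 4 h at 22.5 °C. Technique: HTRF with 340 nm excitation, 617/671 nm emission. Medium: KF-containing HEPES buffer, pH 7.45, DTT, CHAPS, BSA. Read-out: inhibition (%) from 671 over 617 nm ratio. Also added: Eu(K)-anti-GST 90 ng/mL plus XL665-anti-Flag 1 µg/mL.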
HSF1 inh: HSF1 inhibition | hit rate 0.77% among 300,000 | activity change, negative = inhibition, % at 7.5 µM (by protocol) | NIH3T3-HGL HSE-luciferase, MG132-induced, luminescence 8 h; active compounds read low;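 active = more than half of replicate wells show activity change below -50%, luminescence cut by over half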;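 note: luciferase reports HSF-1 transcriptional activity via heat shock element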
HSP90 confirm: HSP90 inhibition, confirmation assay; shares compounds with HSP90 inh; rabbit reticulocyte lysate, luciferase refolding luminescence, 3 h; inhibition, % at 5.9 µM; hit rate 64% among 2,300; AID 1846; in the data active = inhibition above about 18%
FLuc counter: counter-screen for HSP90 inhibitors: inhibitors of firefly luciferase | shares compounds with HSP90 inh | purified native firefly luciferase, luminescence | inhibition, % at 5.9 µM | hit rate 48% among 2,300 | AID 1847;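 active = inhibition above the mean inhibition of all tested sample wells plus 3 SD, cut at about 10% in these data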
Target sequence (P08659 whole entry, looked up): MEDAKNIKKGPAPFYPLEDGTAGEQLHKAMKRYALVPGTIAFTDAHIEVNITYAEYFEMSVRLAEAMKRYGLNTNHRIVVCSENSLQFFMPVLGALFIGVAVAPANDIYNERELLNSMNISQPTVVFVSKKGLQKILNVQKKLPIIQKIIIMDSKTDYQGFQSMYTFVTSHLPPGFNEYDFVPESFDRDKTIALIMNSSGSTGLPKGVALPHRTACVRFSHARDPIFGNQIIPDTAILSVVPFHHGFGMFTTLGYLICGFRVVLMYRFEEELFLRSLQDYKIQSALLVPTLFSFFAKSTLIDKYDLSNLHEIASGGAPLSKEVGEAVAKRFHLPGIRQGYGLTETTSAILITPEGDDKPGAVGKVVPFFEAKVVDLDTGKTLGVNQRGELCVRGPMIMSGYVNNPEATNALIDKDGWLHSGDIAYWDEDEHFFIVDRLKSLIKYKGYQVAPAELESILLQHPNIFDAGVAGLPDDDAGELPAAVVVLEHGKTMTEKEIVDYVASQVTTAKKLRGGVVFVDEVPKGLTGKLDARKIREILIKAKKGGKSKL
Large screens that a line does not name were inactive (follow-up assays come after a bar, where shown).

CCN1C(=O)CC(N2CCC(c3nc4ccccc4[nH]3)CC2)C1=O (stereo unspecified)	HSP90 inh 23.0 | HSP90 confirm 23.6 | FLuc counter inactive
COc1ccc(CCNC(=O)Cc2cc(OC)c(OC)cc2Br)cc1OC	HSP90 inh 34 | HSP90 confirm inactive | FLuc counter inactive
Nc1cc(C(=O)OCC(=O)NCc2ccco2)ccc1Cl	none
Cc1cccc(NC(=O)c2sc3nc(-c4ccccc4)cn3c2C)n1	HSP90 inh 27.0 | HSP90 confirm inactive | FLuc counter inactive
COc1ccc(/C=N/N=C2/NC(=O)CC(C(=O)O)S2)cc1 (stereo unspecified)	HSP90 inh 23.2 | HSP90 confirm 36.3 | FLuc counter inactive
CN(CCNC(=O)C1CCCN(c2ncnc3c2nc2n3CCCCC2)C1)Cc1ccccc1 (stereo unspecified)	none
CCN(CC)c1ccc(/C=N/Nc2nc3ccccc3[nH]2)c(O)c1	HSF1 activator 169, HSP90 inh 40 | HSP90 confirm 23 | FLuc counter inactive
O=C(Nc1nccs1)c1cn2ccccc2n1	HSP90 inh 32.5 (no result: HSF1 activator, HSF1 inh) | HSP90 confirm 54.1 | FLuc counter 42.7
N/C(=N\OC(=O)c1cccc(Cl)c1)c1ccccn1	HSP90 inh 34 | HSP90 confirm 31 | FLuc counter 76
Cc1c(NC(=O)c2ccc(NC(=O)C3CC3)cc2)cccc1C(=O)O	HSP90 inh 24.4 | HSP90 confirm 20.0 | FLuc counter inactive
Cc1nn(C(C)C)c(C)c1CN1CCN(Cc2ccsc2)C(CCO)C1 (stereo unspecified)	none
O=C(O)c1ccc(C=NN=Cc2ccco2)cc1	none (no result: FID counter, HCV NS3 hel inh, HSP90 inh, HCV core dimer)
O=C(NC1=NCCS1)c1cc2ccccc2o1	HSP90 inh 33.6 | HSP90 confirm 56.2 | FLuc counter 47.4
Cc1c(NC(=O)c2ccccc2N)cccc1C(=O)O	HSP90 inh 20.0 | HSP90 confirm inactive | FLuc counter inactive
COc1cc(/C=C2/NC(=O)N(Cc3ccccc3F)C2=O)ccc1Oc1ccc([N+](=O)[O-])cn1	none
Cc1ccc(C(=O)Nc2ncccc2O)o1	none (no result: FID counter, HCV NS3 hel inh, HSP90 inh)
CCCc1ccc(-c2cc(C(=O)N3CCN(c4ccccn4)CC3)c3ccccc3n2)cc1	HSP90 inh 37.9 | HSP90 confirm 43.0 | FLuc counter 12.3
Cc1cc(C)cc(NC(=S)Nc2cccc3ccccc23)c1	none
COc1ccccc1N1CCN(C(=O)c2cn(C)c3ccc(S(=O)(=O)N4CCOCC4)cc3c2=O)CC1	none
CCn1nc(NC(=O)COC)c2cc3cccc(C)c3nc21	none
COc1cccc(NC(=O)N2CCC(NC(=O)c3ccco3)CC2)c1	none
Nc1ccc(Br)c2cccnc12	HSP90 inh 17.3 | HSP90 confirm inactive | FLuc counter inactive
Cc1cc(O)c(S(=O)(=O)c2ccccc2)c(C)c1NS(=O)(=O)c1ccccc1	HSP90 inh 18.5 | HSP90 confirm 21.0 | FLuc counter inactive
CCCCNC(=O)c1cc(-c2ccc3c(c2)OCO3)on1	none
CCC(C)c1ccccc1NC(=O)c1cc2cccc([N+](=O)[O-])c2[nH]1 (stereo unspecified)	none
COc1ccc(C(=O)NCCn2cc(SCC(N)=O)c3ccccc32)cc1	HSP90 inh 73.6 | HSP90 confirm inactive | FLuc counter inactive
COc1ccc2c(c1)CC[C@@H]1[C@@H]2CC[C@]2(C)[C@@H](C(=O)O)C[C@@H]12	none (no result: FID counter, HCV NS3 hel inh, HSP90 inh)
COc1ccc(-c2[nH]ncc2CN(C)CC2CCCCO2)cc1F (stereo unspecified)	none
Cc1ccc(OCc2nc(-c3ccccn3)no2)c(Br)c1	HSP90 inh 40.4 | HSP90 confirm 65.3 | FLuc counter 61.5
C=CCn1c(SCC(=O)Nc2ccc(Br)cc2)nc(O)c(CC)c1=O	none
Cc1[nH]n(C(N)=S)c(=O)c1N=Nc1ccc([N+](=O)[O-])cc1Cl	HSP90 inh 17.6 (no result: HCV core dimer) | HSP90 confirm inactive | FLuc counter inactive
O=C(O)c1cccc(NC(=O)c2cn(-c3ccccc3)nc2-c2cccc(Br)c2)c1	none
O=C(Nc1ccc(Cl)cc1)ON=C1CCCC1	none
Cc1ccc(CNc2oc(-c3cccs3)nc2C#N)cc1	none
O=C(Nc1ccc(NC(=O)C2CC2)cn1)c1ccccc1	HSP90 inh 17.0 | HSP90 confirm 39.3 | FLuc counter 21.4
Cc1ccc(-n2cc(C(=O)c3ccccc3O)cn2)cc1	HSP90 inh 31, HSF1 inh -77 | HSP90 confirm 61 | FLuc counter 48
O=C(NCC(c1cccs1)N1CCOCC1)c1cccc([N+](=O)[O-])c1 (stereo unspecified)	HSP90 inh 67 | HSP90 confirm inactive | FLuc counter inactive
CC(=O)Nc1ccc(C(=O)OCc2ccccc2Cl)cc1	none
COc1cccc(CNc2ccc(N3CCCCC3)cc2)c1OC	none (no result: HSF1 activator, HSF1 inh)
COc1ccc(C(=O)NCCn2ccc3ccccc32)cc1	HSP90 inh 60.0 | HSP90 confirm 22.1 | FLuc counter inactive
CCOc1cc(C(=O)NCc2ccncc2)cc(OCC)c1OCC	none
CC(NC(=O)c1cccc(F)c1)C1CC2CCC1C2 (stereo unspecified)	none (no result: FID counter, HCV NS3 hel inh, HSP90 inh)
CCc1cc(=O)oc2cc(OCc3ccc(C(=O)O)o3)ccc12	HSP90 inh 27 | HSP90 confirm 33 | FLuc counter inactive
N/C(=N\OC(=O)c1ccc(Cl)cc1)c1ccccn1	HSP90 inh 57 | HSP90 confirm 20 | FLuc counter 89
CCN1CCN(C(c2ccccn2)c2c(NC(=O)c3ccccc3)sc(C)c2C)CC1 (stereo unspecified)	HSP90 inh 33.2 | HSP90 confirm inactive | FLuc counter inactive
CC1=NN(C(N)=S)C(=O)C1N=Nc1ccc(S(N)(=O)=O)cc1 (stereo unspecified)	none
O=C(COc1ccc2ccccc2c1)Nc1nccs1	HSF1 activator inconclusive, HSP90 inh 23.2 | HSP90 confirm 54.2 | FLuc counter 49.1
CCCCCC(NC(=O)C1CCN(C(=O)[C@@H](NS(=O)(=O)c2ccc(C)cc2)C(C)C)CC1)C(=O)O (stereo partly specified)	none
Clc1ccc(-n2ncc3c(NCCN4CCOCC4)ncnc32)cc1	HSP90 inh 44.2, HSF1 inh -53.7 | HSP90 confirm 50.1 | FLuc counter 41.8
O=C1/C(=C/c2cccs2)Cc2ccccc21	none
S=c1nc(-c2ccccc2Cl)n(Cc2cccnc2)c2c1CCCC2	none
O=C(Cc1ccccc1)NNC(=O)C1CC=CCC1 (stereo unspecified)	none
Cn1cc(/C=C/C(=O)c2ccccc2)c2ccccc21	HSF1 activator 62.2, HSP90 inh 19.9 | HSP90 confirm 35.8 | FLuc counter 44.9
COC(=O)c1ccc(C)c(NC(=O)COC(=O)C2CC3CCCC(C2)C3=O)c1 (stereo unspecified)	none (no result: FID counter, HCV NS3 hel inh, HSP90 inh)
Cc1nc2ccc([N+](=O)[O-])cc2c(=O)n1Cc1ccc(F)cc1	none
